Assay results reported in PubChem BioAssay AID651943 (The Scripps Research Institute Molecular Screening Center, 2012).
Active and inactive are the calls of the source.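 The calls were made as follows: active = bacterial viability inhibition with half-maximal concentration IC50 at or below 10 µM; inactive = the rest.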

These molecules were tested on E. coli V66 growth, OD600 absorbance, 18 h (assay: E. coli V66 viability reduction – absorbance, dose response, round 2, counter-screen for AddAB helicase-nuclease inhibitor project, late-stage follow-up (AID 651943)).
How it was run: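 System: uninfected E. coli strain V66, RecBCD+; buffer or medium: Mueller Hinton broth, cation-adjusted, plus 0.1% glycerol; compound dosing: Ten-point threefold dilution series, top nominal concentration 118.6 µM; schedule: 18 h compound exposure, 37 °C; technique: optical density by absorbance at 600 nm; replicates: triplicate wells per compound concentration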

Structure (SMILES)	IC50
CCn1cc(C(=O)O)c(=O)c2cnc(N3CCN(C(=S)NC(=O)c4cccc(C)c4)CC3)nc21	> 39.5 µM (inactive)
CCn1cc(C(=O)O)c(=O)c2cnc(N3CCN(C(=S)NCc4ccccc4)CC3)nc21	> 119 µM (inactive)
CCn1cc(C(=O)O)c(=O)c2cnc(N3CCN(C(=S)Nc4ccccc4F)CC3)nc21	> 119 µM (inactive)
CCn1cc(C(=O)O)c(=O)c2cnc(N3CCN(C(=S)Nc4cccc(C(F)(F)F)c4)CC3)nc21	34.4 µM (inactive)
CCn1cc(C(=O)O)c(=O)c2cnc(N3CCN(C(=S)Nc4ccccc4OC)CC3)nc21	> 119 µM (inactive)
CCn1cc(C(=O)O)c(=O)c2cnc(N3CCN(C(=S)Nc4ccc(Cl)cc4)CC3)nc21	> 39.5 µM (inactive)
